A selection: hits, their analogues and other compounds. The true share with any hit is near 1.3%.
RAD52 anneal inh – inhibitors of human RAD52 DNA annealing | AID 651710 | P43351 | 360,000 tested, 0.46% active | inhibition, % at 18.7 µM | recombinant RAD52 DNA annealing, FRET fluorescence;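 active = every replicate showing at least 50% inhibition; inconclusive = mean inhibition at least 50% but not in every replicate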
Target sequence (P43351 whole entry, looked up): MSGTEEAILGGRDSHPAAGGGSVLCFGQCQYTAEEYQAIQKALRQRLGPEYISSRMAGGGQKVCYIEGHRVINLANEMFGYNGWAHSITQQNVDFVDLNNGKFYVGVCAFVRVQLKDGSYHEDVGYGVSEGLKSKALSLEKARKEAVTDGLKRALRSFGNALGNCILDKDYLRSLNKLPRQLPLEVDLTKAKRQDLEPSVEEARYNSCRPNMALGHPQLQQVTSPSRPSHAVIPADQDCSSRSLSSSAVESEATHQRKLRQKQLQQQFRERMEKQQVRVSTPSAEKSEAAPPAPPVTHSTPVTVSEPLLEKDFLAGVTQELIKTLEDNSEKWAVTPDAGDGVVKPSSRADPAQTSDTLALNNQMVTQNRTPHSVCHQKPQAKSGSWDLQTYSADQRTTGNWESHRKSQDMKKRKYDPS
S100A4 inh HTS – S100A4-myosin IIA interaction inhibition. P26447. inhibition, % at 10.7 µM. 360,000 tested, 0.14% active. S100A4/TAMRA-MyoIIA peptide fluorescence polarization. AID 652163;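 active = mean inhibition of at least 70% across replicates, with every replicate also reaching that level; inconclusive = mean inhibition reaches 70% but some replicates fall short; inactive = mean inhibition below 70%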
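System – human S100A4 monomer protein, biochemical binding assay · Buffer or medium – Calcium-containing HEPES buffer, pH 7.2 · Timing – 5 min between mix addition and reading · Also added – TAMRA-labelled myosin IIA heavy-chain peptide probe, 5 nM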
RAD54 inh – blocks human RAD54 Holliday junction branch migration. 360,000 tested, 0.14% active. Q92698. inhibition, % at 10.4 µM. FAM/BHQ fluorescence;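 active = mean normalized replicate activity at least 40 and at least half of replicates scoring 40 or more; inconclusive = only one of the two criteria met; inactive = mean below 40 and under half of replicates reaching 40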;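 note: 0% = median of neutral control wells and 100% = median of positive control wells; inhibitors cause a drop in the FAM fluorescence signal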
AF4-AF9 inh – blocks AF4 peptide binding to human AF9; P42568; AlphaScreen, biotin-AF4 peptide binding to FLAG-AF9; inhibition, % at 10 µM; 350,000 tested, 0.47% active; AID 651704;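 active = every replicate reaching a set inhibition limit, whatever the replicate mean, cut at about 25% in these data; inconclusive = mean inhibition reaches that limit but some replicates miss it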;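 note: 0% = plate neutral control median and 100% = total signal loss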
XiGFP reactiv – activators of X-chromosome reactivation in mouse fibroblasts; AID 743238; XiGFP mouse fibroblasts, % GFP-positive cells imaging, 3 d; cells co-treated with 5-aza-dC sensitizer; scaled so ellipticine positive control = 100%; 360,000 tested, 0.055% active; activation, % at 7.58 µM;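 active = mean normalized replicate activation at least 10% and every replicate at or above 10%; inconclusive = only one of the two criteria met; inactive = mean below 10% and not all replicates reach 10%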;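 note: 0% = median of on-plate neutral control wells and 100% = ellipticine 6 µM median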
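System: SV40-immortalized XiGFP fibroblast cells, line 68-5-11 / Incubation: 3-day compound exposure, then 15 min fixation at room temperature / Compound: single concentration per compound, delivered by pin transfer / Buffer or medium: DMEM plus 5-aza-dC sensitizer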
CASP6 VEID inh – caspase-6 (human) enzyme inhibition. purified caspase-6, Z-VEID-R110 cleavage fluorescence. inhibition, % at 12.5 µM. AID 686996. P55212. 350,000 tested, 0.53% active;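 active = mean inhibition across replicates at least about 35%, with every replicate also reaching that limit, limit read from the data; inconclusive = only one of the two criteria met; inactive = neither criterion met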;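 note: 0% = median of neutral control wells and 100% = no fluorescence left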
Target sequence (P55212 24-179 limits assumed): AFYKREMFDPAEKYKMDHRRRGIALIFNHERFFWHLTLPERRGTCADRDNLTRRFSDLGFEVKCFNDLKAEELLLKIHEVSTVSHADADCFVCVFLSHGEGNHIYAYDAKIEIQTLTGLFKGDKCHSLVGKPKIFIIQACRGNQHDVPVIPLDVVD
Target sequence (P55212 194-293 limits assumed): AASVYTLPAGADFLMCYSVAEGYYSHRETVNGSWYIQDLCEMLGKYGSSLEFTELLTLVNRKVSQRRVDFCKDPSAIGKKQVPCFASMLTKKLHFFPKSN
RAD52 DNA ctr – binds DNA, flagging false RAD52 inhibitor hits; AC50, µM; 1,000 tested, 8% active; shares compounds with RAD52 anneal inh; Salmon sperm DNA/acridine orange FP displacement, DNA binding;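 active = fitted half-maximal concentration for signal loss at or below twice the highest dose tested, in every separate run, actives reach about 64 µM in these data; inconclusive = runs disagree, or flat partial signal loss, or poor fit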
* hit, by the source's call; ! = a repeat was not active.

What do the screens show for `CN(C)CCCNc1nc2cc(-c3cnn(Cc4ccccc4)c3)sc2c(=O)n1C`?
RAD52 anneal inh: 59.2*; S100A4 inh HTS: 4.4; RAD54 inh: 48.5; AF4-AF9 inh: 4.2; XiGFP reactiv: -0.1; CASP6 VEID inh: -15.6; RAD52 DNA ctr: inactive

Results for CCCCCCCCCCCCCCC(O)C[N+](C)(CCO)CCO (stereo not given) ?
RAD52 anneal inh: 84.6*; S100A4 inh HTS: -12.7; AF4-AF9 inh: 6.6; XiGFP reactiv: 0.0; CASP6 VEID inh: -193.2; RAD52 DNA ctr: inconclusive

What do the screens show for `CN1CCc2cccc3c2[C@H]1Cc1ccc(O)c(O)c1-3`?
RAD52 anneal inh: 90.3*!; S100A4 inh HTS: 1.7; RAD54 inh: 32.1; AF4-AF9 inh: 29.3*!; XiGFP reactiv: 9.4; CASP6 VEID inh: 2.2; RAD52 DNA ctr: inactive

How did CN(C)CCCNC(=O)C(=O)Nc1cc2c3c(c1)CC(=O)N3CCC2 do in these assays?
RAD52 anneal inh: 96.9*; S100A4 inh HTS: -4.0; RAD54 inh: -3.2; AF4-AF9 inh: 6.5; XiGFP reactiv: 0.0; CASP6 VEID inh: -172.7; RAD52 DNA ctr: inactive

Results for O=C(CCS(=O)(=O)c1ccc(Br)cc1)NCCc1ccccc1 ?
RAD52 anneal inh: -31.4; S100A4 inh HTS: 0.8; RAD54 inh: 2.3; AF4-AF9 inh: -3.5; XiGFP reactiv: 0.0; CASP6 VEID inh: -2.1

How did CCCCCc1ccc(OCCCC[n+]2ccc(C)cc2)c(CCCCC)c1 do in these assays?
RAD52 anneal inh: 65.6*; S100A4 inh HTS: 0.6; AF4-AF9 inh: inconclusive; XiGFP reactiv: 0.2; CASP6 VEID inh: -30.2; RAD52 DNA ctr: inactive

How did OCCCCNCc1ccc(OCc2ccc(Cl)cc2Cl)cc1 do in these assays?
RAD52 anneal inh: 65.6*; S100A4 inh HTS: -4.3; RAD54 inh: 19.5; AF4-AF9 inh: -7.0; CASP6 VEID inh: -28.8; RAD52 DNA ctr: inactive

Results for CC(C)N1CCc2c(sc(NC(=O)c3ccco3)c2C(N)=O)C1 ?
RAD52 anneal inh: -39.7; S100A4 inh HTS: -2.0; RAD54 inh: 30.5; AF4-AF9 inh: 0.1; XiGFP reactiv: 0.2; CASP6 VEID inh: -4.7

What do the screens show for `C[C@H]1CN([C@@H](C)CO)C(=O)c2ccccc2-c2ccccc2CO[C@@H]1CN(C)C(=O)[C@H]1CCCN1C`?
RAD52 anneal inh: -20.5; S100A4 inh HTS: 2.4; RAD54 inh: -0.1; AF4-AF9 inh: -1.1; XiGFP reactiv: 0.4; CASP6 VEID inh: -2.0

How did CCN1CCN(Cc2ccc(NC(=O)c3ccc(C)c(NC(=O)C(=O)c4c[nH]c5ccccc45)c3)cc2C(F)(F)F)CC1 do in these assays?
RAD52 anneal inh: 98.5*!; S100A4 inh HTS: 0.1; RAD54 inh: 5.4; AF4-AF9 inh: 15.4; XiGFP reactiv: -0.1; CASP6 VEID inh: -9.1; RAD52 DNA ctr: inactive

How did C[C@@H]1CCCCO[C@H](CN(C)CC2CC2)[C@H](C)CN([C@@H](C)CO)C(=O)c2cc(NC(=O)Nc3ccc(C(F)(F)F)cc3)ccc2O1 do in these assays?
RAD54 inh: -21.9; XiGFP reactiv: 0.2

What do the screens show for `C[C@@H]1CN([C@H](C)CO)S(=O)(=O)c2ccc(C3=CCCC3)cc2O[C@@H]1CN(C)C(=O)C1CC1`?
XiGFP reactiv: 0.2

How did CN(C)CCCNc1nc2cc(-c3ccsc3)sc2c(=O)n1C do in these assays?
RAD52 anneal inh: 52.0*; S100A4 inh HTS: -3.7; RAD54 inh: 31.7; AF4-AF9 inh: -1.6; XiGFP reactiv: 0.0; CASP6 VEID inh: -16.8; RAD52 DNA ctr: inactive

How did Cc1cccc(NC(=S)N(CCN2CCOCC2)Cc2cc3cc4c(cc3[nH]c2=O)OCO4)c1 do in these assays?
RAD52 anneal inh: 1.8; S100A4 inh HTS: -4.1; AF4-AF9 inh: 0.9; XiGFP reactiv: 0.0; CASP6 VEID inh: 2.2

How did CCN(CCN(C)C)C(=O)c1ccc2c(c1NCCO)C(=O)c1ccccc1C2=O do in these assays?
RAD52 anneal inh: 57.7*; S100A4 inh HTS: -23.8; AF4-AF9 inh: 17.1; XiGFP reactiv: 0.0; CASP6 VEID inh: 2.9; RAD52 DNA ctr: 58.2µM*

What do the screens show for `COc1cccc(C(=O)Nc2nnc(-c3ccc(Cl)cc3)o2)c1`?
RAD52 anneal inh: -12.7; S100A4 inh HTS: -0.4; RAD54 inh: -1.9; AF4-AF9 inh: 10.1; XiGFP reactiv: 0.4; CASP6 VEID inh: 1.8

Results for C#CCOCCOCCOCCNc1nc(N2CCN(C(=O)[C@H]([C@@H](C)CC)n3cc([C@@H](N)CO)nn3)CC2)nc(N2CCN(C(=O)[C@H](CCCCN)n3cc([C@@H](N)CC(C)C)nn3)CC2)n1 ?
RAD52 anneal inh: 51.6*; S100A4 inh HTS: -3.3; AF4-AF9 inh: 15.1; XiGFP reactiv: -0.3; CASP6 VEID inh: -145.8; RAD52 DNA ctr: inactive

Results for Cc1ccc(S(=O)(=O)N2CCCCC2)cc1 ?
RAD52 anneal inh: -8.9; S100A4 inh HTS: -2.4; RAD54 inh: -0.8; AF4-AF9 inh: -18.8; XiGFP reactiv: 0.0; CASP6 VEID inh: 1.7

What do the screens show for `Cc1ccccc1OCc1nc2ccccc2c(=O)n1/N=C/c1c[nH]c2ccccc12`?
RAD52 anneal inh: -27.1; S100A4 inh HTS: 5.2; RAD54 inh: -5.1; AF4-AF9 inh: 3.4; XiGFP reactiv: -0.1; CASP6 VEID inh: -0.8

How did CCN1CCc2c(sc(NC(=O)c3cc4ccccc4cc3OC)c2C(N)=O)C1 do in these assays?
RAD52 anneal inh: 75.7*; S100A4 inh HTS: -11.7; RAD54 inh: 27.9; AF4-AF9 inh: 11.1; XiGFP reactiv: 0.0; CASP6 VEID inh: -2.2; RAD52 DNA ctr: inactive

Results for C[n+]1ccccc1COc1ccc(C(C)(C)C)cc1 ?
RAD52 anneal inh: 99.4*; S100A4 inh HTS: -2.1; AF4-AF9 inh: 9.8; XiGFP reactiv: 0.0; CASP6 VEID inh: -38.6; RAD52 DNA ctr: inactive

Results for CN/C(=C\[N+](=O)[O-])NCCSCc1ccc(CN(C)C)o1 ?
RAD52 anneal inh: 60.7*; S100A4 inh HTS: 1.0; RAD54 inh: -10.2; AF4-AF9 inh: -9.4; XiGFP reactiv: 0.0; CASP6 VEID inh: -106.8; RAD52 DNA ctr: inactive

How did Cc1c(OCC(=O)NCCCN2CCCC2=O)ccc2c3c(c(=O)oc12)CCCC3 do in these assays?
RAD52 anneal inh: -7.9; S100A4 inh HTS: -3.7; RAD54 inh: 3.6; AF4-AF9 inh: -1.6; XiGFP reactiv: 0.5; CASP6 VEID inh: -4.7

Results for CCC1=NN2C(=N)/C(=C\c3ccc(OCCOc4ccccc4OC)cc3)C(=O)N=C2S1 ?
RAD52 anneal inh: -21.0; S100A4 inh HTS: 0.3; RAD54 inh: -1.1; AF4-AF9 inh: -1.8; XiGFP reactiv: -0.1; CASP6 VEID inh: 5.0
